Data taken from publication PMC9742164 (ChemMedChem, 2022).
In brackets after ≈: the same amount, converted by molar mass.

Tests used:
E. coli DNA gyrase [1] = molecular target: T1, E. coli DNA gyrase (Escherichia coli, UniProt P0AES6); assay: Gel-based DNA gyrase supercoiling inhibition assay; type: biochemical; settings: for Inhibition of E. coli DNA gyrase: polyphenol screen, in words; for IC50: supercoiling
S. aureus ATCC 14775 = assay: MIC broth microdilution; type: cell-based
MRSA ATCC 33591 = assay: MIC broth microdilution; type: cell-based, methicillin-resistant Staphylococcus aureus
B. subtilis ATCC 6633 = assay: MIC broth microdilution; type: cell-based
E. coli ATCC 25922 = assay: MIC broth microdilution; type: cell-based
E. coli imp BAS3023 = type: cell-based; settings: E. coli imp BAS3023 (imp4213 permeability mutation)
E. coli DNA gyrase [2] = molecular target: T1, E. coli DNA gyrase; assay: SDFQ-based DNA gyrase supercoiling inhibition assay; type: biochemical
[3] = molecular target: T2, E. coli DNA topoisomerase IV (Escherichia coli, UniProt P20083); assay: Gel-based DNA relaxation assay by topoisomerase IV; type: biochemical; settings: for IC50: IC50 against E. coli topoisomerase IV, relaxation; for Inhibition of E. coli DNA topoisomerase IV: in words
T2 sequence (P20083 whole entry): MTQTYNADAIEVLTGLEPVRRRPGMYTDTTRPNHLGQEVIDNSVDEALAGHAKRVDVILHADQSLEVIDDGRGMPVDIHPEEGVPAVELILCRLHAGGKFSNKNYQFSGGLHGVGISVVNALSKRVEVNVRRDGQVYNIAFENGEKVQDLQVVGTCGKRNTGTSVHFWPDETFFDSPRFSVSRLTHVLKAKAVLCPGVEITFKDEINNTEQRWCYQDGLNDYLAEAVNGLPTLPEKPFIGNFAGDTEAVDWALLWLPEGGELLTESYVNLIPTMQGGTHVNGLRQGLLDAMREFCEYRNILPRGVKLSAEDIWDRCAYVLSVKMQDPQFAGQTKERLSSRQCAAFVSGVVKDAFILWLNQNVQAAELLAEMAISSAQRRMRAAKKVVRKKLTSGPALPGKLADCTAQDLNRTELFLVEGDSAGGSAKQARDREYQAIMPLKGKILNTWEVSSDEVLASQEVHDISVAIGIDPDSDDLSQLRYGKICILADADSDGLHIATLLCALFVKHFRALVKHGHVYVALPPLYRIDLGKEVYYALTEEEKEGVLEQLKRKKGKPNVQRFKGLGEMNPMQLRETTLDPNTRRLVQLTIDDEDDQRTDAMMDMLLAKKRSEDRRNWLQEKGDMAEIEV
T2 sequence (P0AFI2 whole entry, further chain): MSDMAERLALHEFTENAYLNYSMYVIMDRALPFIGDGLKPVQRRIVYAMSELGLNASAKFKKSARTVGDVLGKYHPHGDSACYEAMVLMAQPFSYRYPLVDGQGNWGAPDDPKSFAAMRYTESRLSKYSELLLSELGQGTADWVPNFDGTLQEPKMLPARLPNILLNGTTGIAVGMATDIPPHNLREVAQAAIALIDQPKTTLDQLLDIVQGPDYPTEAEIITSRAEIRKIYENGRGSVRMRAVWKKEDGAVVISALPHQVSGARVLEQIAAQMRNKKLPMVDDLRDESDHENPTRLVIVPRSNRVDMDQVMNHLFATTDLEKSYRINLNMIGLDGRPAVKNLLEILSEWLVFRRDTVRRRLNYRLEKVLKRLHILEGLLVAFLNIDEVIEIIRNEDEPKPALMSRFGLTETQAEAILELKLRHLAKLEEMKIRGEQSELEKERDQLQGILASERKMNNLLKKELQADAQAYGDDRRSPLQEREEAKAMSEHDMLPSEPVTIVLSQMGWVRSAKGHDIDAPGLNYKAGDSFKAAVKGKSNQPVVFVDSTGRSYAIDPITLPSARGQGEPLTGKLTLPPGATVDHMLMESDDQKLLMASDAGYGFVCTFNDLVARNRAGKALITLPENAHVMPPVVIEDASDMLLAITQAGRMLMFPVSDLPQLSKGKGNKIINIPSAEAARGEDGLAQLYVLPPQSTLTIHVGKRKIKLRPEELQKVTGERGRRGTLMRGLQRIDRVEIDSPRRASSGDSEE

[4] = molecular target: T2, E. coli DNA topoisomerase IV; assay: SDFQ-based DNA relaxation assay by topoisomerase IV; type: biochemical
[5] = molecular target: T2, E. coli DNA topoisomerase IV; assay: DNA decatenation assay by topoisomerase IV; type: biochemical
E. coli DNA gyrase [6] = molecular target: T1, E. coli DNA gyrase; assay: DNA gyrase ATPase linked assay; type: biochemical
Summary of the method: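 Pyruvate kinase/lactate dehydrogenase-coupled NADH assay at 37°C. Buffer: 10 mM Tris-HCl pH 7.5, 0.2 mM EDTA, 1 mM MgCl2, 1 mM DTT, 2% glycerol. Mix: 50 nM gyrase or GyrB, 200 ng relaxed pAB1, 0.8 mM phosphoenolpyruvate, 1.2 U PK, 1.7 U LDH, 0.4 mM NADH. After 5 min preincubation, 2 mM ATP started the reaction, read at A340. Double-reciprocal plot with or without test compound at 500 nM; single-point at 100 μM.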

[7] = molecular target: T2, E. coli DNA topoisomerase IV; assay: Topoisomerase IV ATPase linked assay; type: biochemical; settings: in words; 100 μM (Figure 4e)
Summary of the method: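 Topoisomerase IV ATP hydrolysis was coupled to NADH oxidation via pyruvate kinase/lactate dehydrogenase, read at 340 nm, 37°C. Buffer: 10 mM Tris-HCl pH 7.5, 0.2 mM EDTA, 1 mM MgCl2, 1 mM DTT, 2% glycerol. Mix: relaxed pAB1, 0.8 mM phosphoenolpyruvate, 0.4 mM NADH. After 5 min preincubation, 2 mM ATP was added. Test compounds at 100 μM.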

[8] = molecular target: E. coli DNA topoisomerase I (Escherichia coli, UniProt P06612); assay: DNA relaxation assay by E. coli DNA topoisomerase I; type: biochemical; settings: at 100 μM
E. coli DNA topoisomerase I, sequence (P06612 whole entry): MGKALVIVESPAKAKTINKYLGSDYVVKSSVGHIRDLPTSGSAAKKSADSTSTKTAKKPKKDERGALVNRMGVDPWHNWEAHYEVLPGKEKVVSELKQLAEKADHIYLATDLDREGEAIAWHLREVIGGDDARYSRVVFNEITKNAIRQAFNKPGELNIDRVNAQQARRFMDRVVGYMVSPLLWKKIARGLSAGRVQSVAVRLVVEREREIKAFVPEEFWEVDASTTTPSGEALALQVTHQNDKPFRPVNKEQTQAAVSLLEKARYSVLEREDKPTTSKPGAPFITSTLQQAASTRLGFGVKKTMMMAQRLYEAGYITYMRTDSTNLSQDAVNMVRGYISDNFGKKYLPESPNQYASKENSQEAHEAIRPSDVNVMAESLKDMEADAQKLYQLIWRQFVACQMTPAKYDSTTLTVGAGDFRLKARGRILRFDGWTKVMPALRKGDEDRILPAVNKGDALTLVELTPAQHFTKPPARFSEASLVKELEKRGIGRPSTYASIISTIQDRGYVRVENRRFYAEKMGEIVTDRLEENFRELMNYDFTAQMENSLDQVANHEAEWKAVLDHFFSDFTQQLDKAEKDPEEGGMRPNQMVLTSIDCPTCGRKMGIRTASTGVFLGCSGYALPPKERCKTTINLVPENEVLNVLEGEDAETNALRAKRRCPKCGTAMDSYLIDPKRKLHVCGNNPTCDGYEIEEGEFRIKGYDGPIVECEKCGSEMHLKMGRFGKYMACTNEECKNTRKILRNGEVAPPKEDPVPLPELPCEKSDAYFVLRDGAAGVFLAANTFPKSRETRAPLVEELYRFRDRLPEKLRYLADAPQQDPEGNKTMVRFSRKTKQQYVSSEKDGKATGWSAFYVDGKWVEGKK

[9] = molecular target: T3, human DNA topoisomerase I (Homo sapiens, UniProt P11387); assay: DNA relaxation assay by human DNA topoisomerase I; type: biochemical; settings: at 100 μM
T3 sequence (P11387 1-765): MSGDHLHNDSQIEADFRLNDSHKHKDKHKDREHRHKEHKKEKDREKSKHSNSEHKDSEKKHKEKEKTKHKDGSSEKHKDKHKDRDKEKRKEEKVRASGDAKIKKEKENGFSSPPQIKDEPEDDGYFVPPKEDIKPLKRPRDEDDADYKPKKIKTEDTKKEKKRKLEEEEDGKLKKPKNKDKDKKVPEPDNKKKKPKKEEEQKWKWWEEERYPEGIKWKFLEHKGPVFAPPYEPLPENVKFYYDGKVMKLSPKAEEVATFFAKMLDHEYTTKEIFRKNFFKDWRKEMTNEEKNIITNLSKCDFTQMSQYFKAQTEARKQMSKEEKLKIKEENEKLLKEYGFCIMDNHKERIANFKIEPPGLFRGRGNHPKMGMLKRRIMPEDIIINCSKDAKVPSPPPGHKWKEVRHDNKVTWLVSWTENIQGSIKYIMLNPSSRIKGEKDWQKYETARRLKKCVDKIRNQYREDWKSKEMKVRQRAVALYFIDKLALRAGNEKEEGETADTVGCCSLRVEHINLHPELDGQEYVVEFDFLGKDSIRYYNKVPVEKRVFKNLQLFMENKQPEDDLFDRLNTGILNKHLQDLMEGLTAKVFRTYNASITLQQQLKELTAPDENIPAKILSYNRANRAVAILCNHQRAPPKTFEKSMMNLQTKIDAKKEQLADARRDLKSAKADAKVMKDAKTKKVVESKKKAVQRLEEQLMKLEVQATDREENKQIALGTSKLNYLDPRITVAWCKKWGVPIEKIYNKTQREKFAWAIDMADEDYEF

[10] = molecular target: human DNA topoisomerase IIα (Homo sapiens, UniProt P11388); assay: DNA relaxation assay by human DNA topoisomerase IIα; type: biochemical; settings: at 100 μM
human DNA topoisomerase IIα, sequence (P11388 whole entry): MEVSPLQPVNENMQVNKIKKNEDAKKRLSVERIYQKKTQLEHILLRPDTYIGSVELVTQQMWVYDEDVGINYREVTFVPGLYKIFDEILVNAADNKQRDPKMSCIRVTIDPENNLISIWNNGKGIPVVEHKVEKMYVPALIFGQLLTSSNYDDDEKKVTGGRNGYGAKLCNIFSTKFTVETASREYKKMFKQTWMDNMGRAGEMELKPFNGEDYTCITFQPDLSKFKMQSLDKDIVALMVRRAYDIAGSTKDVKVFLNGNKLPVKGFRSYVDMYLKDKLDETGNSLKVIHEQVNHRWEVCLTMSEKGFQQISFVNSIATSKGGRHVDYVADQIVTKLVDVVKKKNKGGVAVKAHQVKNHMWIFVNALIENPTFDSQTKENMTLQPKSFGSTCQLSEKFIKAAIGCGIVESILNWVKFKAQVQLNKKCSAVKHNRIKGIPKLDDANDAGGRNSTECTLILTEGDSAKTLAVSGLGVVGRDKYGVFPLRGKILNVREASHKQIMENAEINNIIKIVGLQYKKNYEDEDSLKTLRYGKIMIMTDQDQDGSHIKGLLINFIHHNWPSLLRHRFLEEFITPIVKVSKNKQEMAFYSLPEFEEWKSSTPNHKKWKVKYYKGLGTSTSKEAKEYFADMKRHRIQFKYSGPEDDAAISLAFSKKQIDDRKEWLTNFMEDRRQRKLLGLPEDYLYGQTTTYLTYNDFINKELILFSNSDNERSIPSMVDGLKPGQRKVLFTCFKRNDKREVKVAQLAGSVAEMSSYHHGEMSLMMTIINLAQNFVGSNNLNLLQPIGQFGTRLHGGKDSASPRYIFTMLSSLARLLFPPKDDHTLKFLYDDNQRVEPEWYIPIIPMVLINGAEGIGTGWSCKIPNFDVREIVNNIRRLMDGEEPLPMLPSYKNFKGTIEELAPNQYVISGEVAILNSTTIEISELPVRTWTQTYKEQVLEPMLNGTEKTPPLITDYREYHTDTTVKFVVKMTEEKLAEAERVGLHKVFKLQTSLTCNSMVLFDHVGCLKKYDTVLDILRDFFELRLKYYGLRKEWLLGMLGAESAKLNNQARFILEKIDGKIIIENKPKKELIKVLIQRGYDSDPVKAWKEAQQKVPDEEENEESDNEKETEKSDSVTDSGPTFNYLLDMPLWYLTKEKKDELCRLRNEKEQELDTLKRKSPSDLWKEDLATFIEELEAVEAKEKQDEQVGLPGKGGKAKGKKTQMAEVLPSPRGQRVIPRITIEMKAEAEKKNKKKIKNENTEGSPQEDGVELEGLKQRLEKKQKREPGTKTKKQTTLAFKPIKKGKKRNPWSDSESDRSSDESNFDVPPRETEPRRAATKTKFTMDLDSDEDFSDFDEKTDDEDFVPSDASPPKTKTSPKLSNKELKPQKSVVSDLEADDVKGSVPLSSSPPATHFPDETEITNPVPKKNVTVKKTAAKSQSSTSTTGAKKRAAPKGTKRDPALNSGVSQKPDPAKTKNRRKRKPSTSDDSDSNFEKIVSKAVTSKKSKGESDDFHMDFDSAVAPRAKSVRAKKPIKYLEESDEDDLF

E. coli DNA gyrase [11] = molecular target: T1, E. coli DNA gyrase; assay: DNA gyrase-mediated DNA cleavage assay; type: biochemical; settings: up to 200 μM digallic acid
Summary of the method: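 Plasmid pBR322 (250 ng) and 20 nM E. coli gyrase were incubated in gyrase buffer with test compound (0–200 μM) at 37°C for 15 min. Then 0.2% SDS and 0.1 mg/mL proteinase K were added to trap cleavage complexes, with 30 min more at 37°C. […] Products ran on 1% agarose containing 0.5 μg/mL ethidium bromide.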

[12] = IC50 against E. coli DNA gyrase, Gel-based
[13] = Staphylococcus aureus, ATCC14775
[14] = Staphylococcus aureus, ATCC33591|MRSA

Compound | IC50 (E. coli DNA gyrase [1]; [12]) | IC50 (E. coli DNA gyrase [2]) | IC50 ([3]; Gel-based) | IC50 [4] | MIC (S. aureus ATCC 14775; [13]) | MIC (MRSA ATCC 33591; [14]) | MIC (E. coli ATCC 25922; Escherichia coli, ATCC25922) | other results
O=C(/C=C/c1ccc(O)c(O)c1)O[C@@H]1CC(O)(C(=O)O)C[C@@H](OC(=O)/C=C/c2ccc(O)c(O)c2)C1O (stereo partly drawn) [3,5-dicaffeoylquinic acid, reference compound] | – | – | – | – | – | – | – | Inhibition of E. coli DNA gyrase (E. coli DNA gyrase [1]): strongly inhibit
O=C(Oc1ccc(-c2ccccc2)cc1)c1cc(O)c(O)c(O)c1 [Biphenyl gallate, biphenyl gallate] | – | – | – | – | – | – | – | MIC (S. aureus ATCC 14775; S. aureus ATCC 14775): 50 µM (≈ 16.1 µg/mL); MIC (MRSA ATCC 33591; MRSA ATCC 33591): 50 µM (≈ 16.1 µg/mL); MIC (B. subtilis ATCC 6633): 50 to 100 µM; MIC (E. coli ATCC 25922; E. coli ATCC 25922): >200 µM; MIC (E. coli imp BAS3023): 200 µM (≈ 64.5 µg/mL)
CCCCOC(=O)c1cc(O)c(O)c(O)c1 [Butyl gallate, butyl gallate] | > 100 µM | > 100 µM | > 100 µM | > 100 µM | > 200 µM | > 200 µM | > 200 µM | –
O=C(O)c1cc(O)c(O)c(OC(=O)c2cc(O)c(O)c(O)c2)c1 [Digallic acid, digallic acid] | 2 µM | 1.9 µM | 8 µM | 7.3 µM | 200 µM (≈ 64.4 µg/mL) | 200 µM (≈ 64.4 µg/mL) | > 200 µM | IC50 (E. coli DNA gyrase [1]; IC50 against E. coli DNA gyrase, gel (Figure 1)): ~2 µM; IC50 [3]: ~8 µM; IC50 [5]: ~4 µM; Ki (E. coli DNA gyrase [6]): 347 nM; Vmax of gyrase ATPase (E. coli DNA gyrase [6]; in the presence of 500 nM of digallic acid, without inhibitor 16.3 ± 2.5 nM/s): 17.8 ± 5.0 nM/s; Inhibition of ATPase activities of E. coli DNA gyrase (E. coli DNA gyrase [6]; in words, 100 μM (Figure 3d)): greatly inhibit; Inhibition of ATPase activities of bacterial DNA topoisomerase IV [7]: inhibit; Inhibition of E. coli DNA topoisomerase I [8]: do not inhibit; Inhibition of human DNA topoisomerase I [9]: do not inhibit; Inhibition of human DNA topoisomerase IIα [10]: do not inhibit; Gyrase poisoning (gyrase-mediated DNA cleavage) (E. coli DNA gyrase [11]): not bacterial DNA gyrase poisons
CCCCCCCCCCCCOC(=O)c1cc(O)c(O)c(O)c1 [Dodecyl gallate, dodecyl gallate] | 15 µM | 13.8 µM | 50 µM | 36.9 µM | 200 µM (≈ 67.7 µg/mL) | 200 µM (≈ 67.7 µg/mL) | > 200 µM | Inhibition of E. coli DNA topoisomerase IV [3]: strongly inhibit
O=C(O[C@@H]1Cc2c(O)cc(O)cc2O[C@@H]1c1cc(O)c(O)c(O)c1)c1cc(O)c(O)c(O)c1 [EGCG, epigallocatechin gallate, reference compound] | – | – | – | – | – | – | – | Inhibition of E. coli DNA gyrase (E. coli DNA gyrase [1]): strongly inhibit
O=C(O)c1cc(O)c(O)c(O)c1 [Gallic acid, gallic acid] | > 500 µM | – | > 500 µM | – | – | – | – | –
CO[C@@H]1[C@@H](OC(N)=O)[C@@H](O)[C@H](Oc2ccc3c(O)c(NC(=O)c4ccc(O)c(CC=C(C)C)c4)c(=O)oc3c2C)OC1(C)C [Novobiocin, novobiocin, reference compound] | – | – | – | – | < 6.25 µM | < 6.25 µM | 158 µM (≈ 96.5 µg/mL) | –
CCCCCCCCOC(=O)c1cc(O)c(O)c(O)c1 [Octyl gallate, octyl gallate] | 50 µM | 26 µM | 50 µM | 41.2 µM | 200 µM (≈ 56.5 µg/mL) | 100 µM (≈ 28.2 µg/mL) | > 200 µM | Inhibition of E. coli DNA topoisomerase IV [3]: strongly inhibit
O=C(Oc1ccccc1)c1cc(O)c(O)c(O)c1 [Phenyl gallate, phenyl gallate] | – | – | – | – | – | – | – | IC50 (E. coli DNA gyrase [1]; read-out: IC50 against E. coli DNA gyrase, Gel-based, gel-based): > 100 µM; IC50 (E. coli DNA gyrase [2]; read-out: IC50 against E. coli DNA gyrase, SDFQ, supercoiling, SDFQ): > 100 µM; IC50 ([4]; read-out: IC50 against E. coli topoisomerase IV, SDFQ, relaxation, SDFQ): > 100 µM; MIC (S. aureus ATCC 14775; S. aureus ATCC 14775): 200 µM (≈ 49.2 µg/mL); MIC (MRSA ATCC 33591; MRSA ATCC 33591): 200 µM (≈ 49.2 µg/mL); MIC (B. subtilis ATCC 6633): >200 µM; MIC (E. coli ATCC 25922; E. coli ATCC 25922): >200 µM; MIC (E. coli imp BAS3023): >200 µM
O=c1oc2c(O)c(O)cc3c(=O)oc4c(O)c(O)cc1c4c23 [ellagic acid, reference compound] | – | – | – | – | – | – | – | Inhibition of E. coli DNA gyrase (E. coli DNA gyrase [1]): strongly inhibit
tannic acid | – | – | – | – | – | – | – | IC50 (E. coli DNA gyrase [1]; read-out: IC50 against E. coli DNA gyrase, gel (Figure 1)): 1 µM
